Measured values published in ChEMBL document CHEMBL1821590, “Novel dihydropyrimidines and its pyrazole derivatives: synthesis and pharmacological screening” (Eur J Med Chem, 2011).
≈ marks a conversion by molar mass, not a printed value.

Columns and labels:
Type in all cases: functional
Bacillus subtilis [1] = assay: Antimicrobial activity against Bacillus subtilis at 100 ug/ml by agar plate diffusion technique; settings: read-out: IZ
How it was run: (§1)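 Agar plate diffusion against E. coli, P. aeruginosa, S. aureus and B. subtilis, with compounds at 25, 50 and 100 µg/mL. Streptomycin as standard.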

[2] = Antioxidant activity assessed as nitric oxide radical scavenging activity after 150 mins
How it was run: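 10 mM sodium nitroprusside (4 mL), PBS pH 7.4 (1 mL) and sample or ascorbic acid in DMSO (1 mL, 12.5–100 µg/mL), incubated 150 min at 25 °C. Nitrite detected with sulphanilic acid (5 min) then naphthylethylenediamine (30 min, diffused light). Read at […]. Triplicate. % inhibition = [1 − (Vt/Vc)] × 100. IC50 derived from it.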

Pseudomonas aeruginosa [3] = assay: Antimicrobial activity against Pseudomonas aeruginosa at 25 ug/ml by agar plate diffusion technique; settings: read-out: IZ; how it was run: as §1
Staphylococcus aureus [4] = assay: Antimicrobial activity against Staphylococcus aureus at 25 ug/ml by agar plate diffusion technique; settings: read-out: IZ; how it was run: as §1
Metaphire posthuma [5] = assay: Anthelmintic activity against Pheretima posthuma assessed as time taken for complete parasite paralysis at 0.5% w/v
How it was run: (§2)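 Earthworms (Pheretima posthuma) exposed to test solutions at 0.1, 0.2 and 0.5% w/v; time in minutes to complete paralysis (worms motionless) recorded. Albendazole as standard. Mean of three determinations ± S.D.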

Escherichia coli [6] = assay: Antimicrobial activity against Escherichia coli at 100 ug/ml by agar plate diffusion technique; settings: read-out: IZ; how it was run: as §1
Bacillus subtilis [7] = assay: Antimicrobial activity against Bacillus subtilis at 50 ug/ml by agar plate diffusion technique; settings: read-out: IZ; how it was run: as §1
Metaphire posthuma [8] = assay: Anthelmintic activity against Pheretima posthuma assessed as time taken for parasite death at 0.2% w/v
How it was run: (§3)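 Earthworms (Pheretima posthuma, spelled Perituma posthuma in text) exposed to test compounds at 0.1, 0.2 and 0.5% w/v. Albendazole served as standard, with an untreated control. Paralysis was recorded as the time until worms became motionless, then time to death was recorded, in minutes. Each value is the mean of three determinations with S.D.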

Metaphire posthuma [9] = assay: Anthelmintic activity against Pheretima posthuma assessed as time taken for complete parasite paralysis at 0.2% w/v; how it was run: as §2
Pseudomonas aeruginosa [10] = assay: Antimicrobial activity against Pseudomonas aeruginosa at 50 ug/ml by agar plate diffusion technique; settings: read-out: IZ; how it was run: as §1
Candida albicans [11] = assay: Antimicrobial activity against Candida albicans at 100 ug/ml by paper disc method; settings: read-out: IZ
How it was run: (§4)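 Paper disc method against A. niger and C. albicans, with compounds at 25, 50 and 100 µg/mL. Amphotericin-B as standard.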

Pseudomonas aeruginosa [12] = assay: Antimicrobial activity against Pseudomonas aeruginosa at 100 ug/ml by agar plate diffusion technique; settings: read-out: IZ; how it was run: as §1
[13] = Antioxidant activity assessed as hydrogen peroxide scavenging activity after 10 mins
How it was run: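 H2O2 (20 mM) in PBS pH 7.4. 1 mL of sample or ascorbic acid in methanol (12.5–100 µg/mL) added to 2 mL H2O2 solution. A230 read after 10 min. % inhibition = [1 − (Vt/Vc)] × 100. Triplicate, averaged. IC50 derived from % inhibition across concentrations.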

Escherichia coli [14] = assay: Antimicrobial activity against Escherichia coli at 25 ug/ml by agar plate diffusion technique; settings: read-out: IZ; how it was run: as §1
Staphylococcus aureus [15] = assay: Antimicrobial activity against Staphylococcus aureus at 100 ug/ml by agar plate diffusion technique; settings: read-out: IZ; how it was run: as §1
[16] = Antioxidant activity assessed as potassium ferricyanide ion reducing power after 20 mins
How it was run: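 Oyaizu method. Samples or ascorbic acid in DMF (12.5–100 µg/mL) mixed with 0.2 M phosphate buffer pH 6.6 and 1% potassium ferricyanide, 20 min at 50 °C. 10% TCA added, centrifuged. Supernatant mixed with water and 0.1% FeCl3, read at 700 nm. % = [(Vt/Vc) − 1] × 100. IC50 derived.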

Metaphire posthuma [17] = assay: Anthelmintic activity against Pheretima posthuma assessed as time taken for complete parasite paralysis at 0.1% w/v; how it was run: as §2
Bacillus subtilis [18] = assay: Antimicrobial activity against Bacillus subtilis at 25 ug/ml by agar plate diffusion technique; settings: read-out: IZ; how it was run: as §1
Staphylococcus aureus [19] = assay: Antimicrobial activity against Staphylococcus aureus at 50 ug/ml by agar plate diffusion technique; settings: read-out: IZ; how it was run: as §1
Metaphire posthuma [20] = assay: Anthelmintic activity against Pheretima posthuma assessed as time taken for parasite death at 0.1% w/v; how it was run: as §3
[21] = Antioxidant activity assessed as inhibition of lipid peroxidation using egg lecithin liposomes incubated for 1 hr
How it was run: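 Egg lecithin (3 mg/mL, phosphate buffer pH 7.4) sonicated 10 min to form liposomes. Sample or ascorbic acid (12.5–100 µg/mL) added. Peroxidation induced with FeCl3 and L-ascorbic acid, 1 h at 37 °C. Stopped with HCl/TCA/TBA/BHA, boiled 15 min, centrifuged, supernatant read at 532 nm. Triplicate. % inhibition vs control. IC50 derived.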

[22] = Antiinflammatory activity assessed as inhibition of albumin denaturation at 100 ug/ml by UV-visible spectrophotometry
How it was run: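 Compounds dissolved in minimal DMF, diluted in PBS pH 7.4 (final DMF <2.5%). 1 mL test solution (100 µg/mL) plus 1 mL 1% albumin in PBS, 15 min at 27 ± 1 °C, then heated 10 min at 60 ± 1 °C. After cooling, turbidity read at 660 nm. % inhibition = [(Vt/Vc) − 1] × 100 against a no-drug control. Triplicate, averaged. Diclofenac standard.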

Escherichia coli [23] = assay: Antimicrobial activity against Escherichia coli at 50 ug/ml by agar plate diffusion technique; settings: read-out: IZ; how it was run: as §1
Candida albicans [24] = assay: Antimicrobial activity against Candida albicans at 50 ug/ml by paper disc method; settings: read-out: IZ; how it was run: as §4
Aspergillus niger [25] = assay: Antimicrobial activity against Aspergillus niger at 25 ug/ml by paper disc method; settings: read-out: IZ; how it was run: as §4
Metaphire posthuma [26] = assay: Anthelmintic activity against Pheretima posthuma assessed as time taken for parasite death at 0.5% w/v; how it was run: as §3
Candida albicans [27] = assay: Antimicrobial activity against Candida albicans at 25 ug/ml by paper disc method; settings: read-out: IZ; how it was run: as §4
Aspergillus niger [28] = assay: Antimicrobial activity against Aspergillus niger at 100 ug/ml by paper disc method; settings: read-out: IZ; how it was run: as §4
Aspergillus niger [29] = assay: Antimicrobial activity against Aspergillus niger at 50 ug/ml by paper disc method; settings: read-out: IZ; how it was run: as §4

SMILES | zone of inhibition at 100 µg/mL (Bacillus subtilis [1]) | IC50 [2] | zone of inhibition at 25 µg/mL (Pseudomonas aeruginosa [3]) | zone of inhibition at 25 µg/mL (Staphylococcus aureus [4]) | Time (Metaphire posthuma [5]) | zone of inhibition at 50 µg/mL (Bacillus subtilis [7]) | Time (Metaphire posthuma [8]) | Time (Metaphire posthuma [9]) | zone of inhibition at 50 µg/mL (Pseudomonas aeruginosa [10]) | zone of inhibition at 100 µg/mL (Candida albicans [11]) | zone of inhibition at 100 µg/mL (Pseudomonas aeruginosa [12]) | IC50 [13] | zone of inhibition at 100 µg/mL (Staphylococcus aureus [15]) | IC50 [16] | Time (Metaphire posthuma [17]) | zone of inhibition at 25 µg/mL (Bacillus subtilis [18]) | zone of inhibition at 50 µg/mL (Staphylococcus aureus [19]) | Time (Metaphire posthuma [20]) | IC50 [21] | inhibition [22] | also measured
CCOC(=O)c1cnn(-c2nc(-c3ccc(N(C)C)cc3)c(C#N)c(=O)n2C)c1N | 20.9 mm | 115 µg/mL (≈ 282 µM) | 8.29 mm | 10.1 mm | 42.87 min | 14.8 mm | 57.55 min | 46.58 min | 11.9 mm | 17.7 mm | 16.7 mm | 119 µg/mL (≈ 292 µM) | 16.5 mm | 98 µg/mL (≈ 241 µM) | 41.45 min | 11.2 mm | 13.5 mm | 49.79 min | 111 µg/mL (≈ 272 µM) | 20.4% | zone of inhibition at 100 µg/mL (Escherichia coli [6]): 14 mm; zone of inhibition at 25 µg/mL (Escherichia coli [14]): 11.1 mm; zone of inhibition at 50 µg/mL (Escherichia coli [23]): 10.2 mm; zone of inhibition at 50 µg/mL (Candida albicans [24]): 13.7 mm; zone of inhibition at 25 µg/mL (Aspergillus niger [25]): 10.2 mm; Time (Metaphire posthuma [26]): 58.72 min; zone of inhibition at 25 µg/mL (Candida albicans [27]): 10.4 mm; zone of inhibition at 100 µg/mL (Aspergillus niger [28]): 18.3 mm; zone of inhibition at 50 µg/mL (Aspergillus niger [29]): 12.2 mm
CSc1nc(-c2ccc(N(C)C)cc2)c(C#N)c(=O)n1C | 20.3 mm | 93 µg/mL (≈ 310 µM) | 6.06 mm | 6.38 mm | 40.22 min | 13.9 mm | 55.59 min | 44.52 min | 8.52 mm | 17.9 mm | 10.6 mm | 84 µg/mL (≈ 280 µM) | 9.38 mm | 78 µg/mL (≈ 260 µM) | 35.25 min | 10.3 mm | 8.25 mm | 47.57 min | 98 µg/mL (≈ 326 µM) | 19.3% | zone of inhibition at 50 µg/mL (Candida albicans [24]): 14.4 mm; zone of inhibition at 25 µg/mL (Aspergillus niger [25]): 11.1 mm; Time (Metaphire posthuma [26]): 54.1 min; zone of inhibition at 25 µg/mL (Candida albicans [27]): 11.8 mm; zone of inhibition at 100 µg/mL (Aspergillus niger [28]): 19.7 mm; zone of inhibition at 50 µg/mL (Aspergillus niger [29]): 14.5 mm
CCOC(=O)c1cnn(-c2nc(-c3cccc(OC)c3OC)c(C#N)c(=O)n2C)c1N | 19.2 mm | 69 µg/mL (≈ 163 µM) | 9.9 mm | 10.3 mm | 43.9 min | 15.1 mm | 62.12 min | 55.1 min | 12.3 mm | 17 mm | 17.4 mm | 67 µg/mL (≈ 158 µM) | 18.7 mm | 54 µg/mL (≈ 127 µM) | 75.14 min | 11.6 mm | 14.1 mm | 87.55 min | 57 µg/mL (≈ 134 µM) | 33.9% | zone of inhibition at 100 µg/mL (Escherichia coli [6]): 16.2 mm; zone of inhibition at 25 µg/mL (Escherichia coli [14]): 10.3 mm; zone of inhibition at 50 µg/mL (Escherichia coli [23]): 12.4 mm; zone of inhibition at 50 µg/mL (Candida albicans [24]): 13.5 mm; zone of inhibition at 25 µg/mL (Aspergillus niger [25]): 10.8 mm; Time (Metaphire posthuma [26]): 52.69 min; zone of inhibition at 25 µg/mL (Candida albicans [27]): 9.41 mm; zone of inhibition at 100 µg/mL (Aspergillus niger [28]): 18.9 mm; zone of inhibition at 50 µg/mL (Aspergillus niger [29]): 12.1 mm
